How the values were obtained:
[1] = test system: CCRF-CEM; test: Inhibition of DNA synthesis in human CCRF-CEM assessed as assessed as BrdU incorporation at 5 x GIC50 after 24 by flow cytometry; format: functional; parameters: scale not given: the % may be the effect or the level left
Summary of the method: (§1)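 Culture as for cell cycle work (CCRF-CEM, 24 h, 1× or 5× GIC₅₀). Pulse with 10 μM BrdU for 30 min before harvest. Fixed in 70% ethanol, DNA denatured in 2 M HCl, neutralized with 0.1 M borax. Stained with anti-BrdU and FITC secondary, plus PI 0.1 mg/mL and RNase A. BrdU+ cells counted by flow cytometry.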

[2] = Cytotoxicity against human HeLaS3 cells after 3 days by XTT assay; format: functional, cell-based; conditions: HeLa S3, 72 h
[3] = test system: HCT-15; test: Cytotoxicity against human HCT15 cells after 5 days by SRB assay; format: functional; conditions: HCT-15, 120 h
Summary of the method: (§2)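 Cells seeded in RPMI (colon, breast, lung lines), MEM (Du145) or F12K (PC3) with 10% FBS, 37 °C overnight. Day-zero plates fixed with cold 10% TCA. Compounds added as 5-fold serial dilutions for 5 days. Fixed, stained with 0.057% SRB in 1% acetic acid, dye solubilized in 10 mM Tris pH 10.5, A500 read. Growth % corrected for day-0 OD; GIC₅₀ from sigmoidal fit.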

[4] = test system: CCRF-CEM; test: Cell cycle arrest in human CCRF-CEM assessed as accumulation at S phase at 1 x GIC50 after 24 hrs by flow cytometry; format: functional
Summary of the method: (§3)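 Subconfluent CCRF-CEM (5 × 10⁵ cells/mL, RPMI 1640 + 10% FCS, 37 °C CO₂) exposed 24 h at 1× or 5× GIC₅₀, vehicle controls alongside. Cells fixed overnight in 70% ethanol at -20 °C, hypotonic citrate wash, RNase 50 μg/mL, propidium iodide stain, 488 nm flow cytometry. Sub-G1 = particles with PI content below G0/G1 cells. Reported as % of total cells.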

[5] = Cytostatic activity against human Hs578 cells after 5 days by SRB assay; format: functional; conditions: Hs578, 120 h; summary of the method: as §2
[6] = test system: A549; test: Cytostatic activity against human A549 cells after 5 days by SRB assay; format: functional; conditions: A549, 120 h; summary of the method: as §2
[7] = test system: DU-145; test: Cytostatic activity against human DU145 cells after 5 days by SRB assay; format: functional; conditions: DU-145, 120 h; summary of the method: as §2
[8] = test system: HCT-116; test: Cytostatic activity against human HCT116 cells after 5 days by SRB assay; format: functional; conditions: HCT-116, 120 h; summary of the method: as §2
[9] = test system: CCRF-CEM; test: Cell cycle arrest in human CCRF-CEM assessed as accumulation at G1 phase at 1 x GIC50 after 24 hrs by flow cytometry; format: functional; summary of the method: as §3
[10] = test system: CCRF-CEM; test: Inhibition of RNA synthesis in human CCRF-CEM assessed as assessed as BrdU incorporation at 1 x GIC50 after 24 by flow cytometry; format: functional; parameters: scale not given: the % may be the effect or the level left
Summary of the method: (§4)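 CCRF-CEM culture as for cell cycle (24 h, 1× or 5× GIC₅₀). Cells pulsed 30 min with 1 mM bromouridine before harvest. Fixed in 1% paraformaldehyde/0.05% NP-40. Stained with anti-BrdU antibody cross-reacting with BrU, then FITC secondary, PI and RNase A. BrU+ cells quantified by 488 nm flow cytometry.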

[11] = test system: CCRF-CEM; test: Cell cycle arrest in human CCRF-CEM assessed as accumulation at G2/M phase at 5 x GIC50 after 24 hrs by flow cytometry; format: functional; summary of the method: as §3
[12] = test system: CCRF-CEM; test: Cell cycle arrest in human CCRF-CEM assessed as accumulation at subG1 phase at 1 x GIC50 after 24 hrs by flow cytometry; format: functional; summary of the method: as §3
[13] = test system: CCRF-CEM; test: Cytotoxicity against human CCRF-CEM cells after 3 days by XTT assay; format: functional, cell-based; conditions: 72 h
Summary of the method: (§5)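 Cell viability of CCRF-CEM, HL60 and HeLa cells measured by XTT assay after 72 h incubation with compounds. IC₅₀ taken as mean of 2–4 independent experiments.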

[14] = test system: NCI-H23; test: Cytotoxicity against human NCI-H23 cells after 5 days by SRB assay; format: functional; conditions: NCI-H23, 120 h; summary of the method: as §2
[15] = test system: CCRF-CEM; test: Cell cycle arrest in human CCRF-CEM assessed as accumulation at G2/M phase at 1 x GIC50 after 24 hrs by flow cytometry; format: functional; summary of the method: as §3
[16] = test system: CCRF-CEM; test: Cell cycle arrest in human CCRF-CEM assessed as accumulation at subG1 phase at 5 x GIC50 after 24 hrs by flow cytometry; format: functional; summary of the method: as §3
[17] = test system: HL-60; test: Cytotoxicity against human HL60 cells after 3 days by XTT assay; format: functional, cell-based; conditions: HL-60, 72 h; summary of the method: as §5
[18] = test system: CCRF-CEM; test: Inhibition of RNA synthesis in human CCRF-CEM assessed as assessed as BrdU incorporation at 5 x GIC50 after 24 by flow cytometry; format: functional; parameters: scale not given: the % may be the effect or the level left; summary of the method: as §4
[19] = test system: PC-3; test: Cytotoxicity against human PC3 cells after 5 days by SRB assay; format: functional; conditions: PC-3, 120 h; summary of the method: as §2
[20] = test system: CCRF-CEM; test: Antimitotic activity in human CCRF-CEM cells assessed as decrease in mitotic histone H3 at 5 x GIC50; format: functional; parameters: scale not given: the % may be the effect or the level left
Summary of the method: (§6)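 CCRF-CEM cells seeded subconfluent at 5 × 10⁵ cells/mL in RPMI 1640 with 10% FCS, 10 mM glutamine, penicillin/streptomycin, 37 °C humidified CO₂. Exposed 24 h at 1× or 5× GIC₅₀; vehicle controls harvested at 24 h. Ethanol-fixed cells labelled with anti-phospho-histone H3 Ser10 and mitotic cells counted by flow cytometry as % of total population.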

[21] = test system: CCRF-CEM; test: Antimitotic activity in human CCRF-CEM cells assessed as decrease in mitotic histone H3 at 1 x GIC50; format: functional; parameters: scale not given: the % may be the effect or the level left; summary of the method: as §6
[22] = test system: CCRF-CEM; test: Cell cycle arrest in human CCRF-CEM assessed as accumulation at G1 phase at 5 x GIC50 after 24 hrs by flow cytometry; format: functional; summary of the method: as §3
[23] = test system: CCRF-CEM; test: Cell cycle arrest in human CCRF-CEM assessed as accumulation at S phase at 5 x GIC50 after 24 hrs by flow cytometry; format: functional; summary of the method: as §3
[24] = test system: CCRF-CEM; test: Inhibition of DNA synthesis in human CCRF-CEM assessed as assessed as BrdU incorporation at 1 x GIC50 after 24 by flow cytometry; format: functional; parameters: scale not given: the % may be the effect or the level left; summary of the method: as §1
[25] = test system: BT-549; test: Cytotoxicity against human BT549 cells after 5 days by SRB assay; format: functional; conditions: BT-549, 120 h; summary of the method: as §2
[26] = test system: CCRF-CEM; test: Inhibition of RNA synthesis in human CCRF-CEM assessed as assessed as BrdU incorporation after 24 by flow cytometry; format: functional
[27] = test system: CCRF-CEM; test: Inhibition of DNA synthesis in human CCRF-CEM assessed as assessed as BrdU incorporation after 24 by flow cytometry; format: functional

Row | SMILES | Activity [1] | IC50 [2] | GI50 [3] | Activity [4] | GI50 [5] | Activity [9] | Activity [10] | Activity [11] | Activity [12] | GI50 [14] | Activity [15] | Activity [16] | Activity [18] | GI50 [19] | Activity [20] | Activity [21] | Activity [22] | Activity [23] | Activity [24] | GI50 [25] | also measured
1 | OC[C@H]1O[C@@H](n2ccc3c(-c4ccoc4)ncnc32)[C@H](O)[C@@H]1O | 28.9% | 4600 nM | 86 nM | 37.3% | 260 nM | 55.6% | 14% | 5.9% | 39.8% | 280 nM | 7.1% | 61.2% | 7.2% | 96 nM | 0.39% | 0.84% | 54.4% | 39.7% | 44.6% | 35 nM | GI50 [6]: 73 nM; GI50 [7]: 36 nM; GI50 [8]: 92 nM; IC50 [13]: 1900 nM; IC50 [17]: 1500 nM
2 | Nc1nc(Cl)nc2c1ncn2[C@H]1C[C@H](O)[C@@H](CO)O1 [CLADRIBINE] | 13% | – | – | 24.9% | – | 73.2% | 46.2% | 7.6% | 48% | – | 1.9% | 61.5% | 41.3% | – | 0.44% | 0.85% | 61.6% | 30.8% | 32.1% | – | inhibition (INH) [26]: 44.77%; inhibition (INH) [27]: 9.54%
3 | Nc1ccn([C@@H]2O[C@H](CO)[C@@H](O)C2(F)F)c(=O)n1 [GEMCITABINE] | 9.5% | – | 3 nM | 72.3% | – | 27.1% | 54.7% | 2.3% | 24.1% | 2 nM | 0.6% | 54% | 44.8% | 6 nM | 0.53% | 0.78% | 67.1% | 30.5% | 56.7% | 4 nM | –
4 | OC[C@H]1O[C@@H](n2cc(F)c3c(-c4cccs4)ncnc32)[C@H](O)[C@@H]1O | 47% | 4300 nM | 18 nM | 46.7% | 130 nM | 43.9% | 28.4% | 9.1% | 17.1% | 1500 nM | 9.3% | 43.4% | 5.7% | 90 nM | 0.47% | 0.85% | 40.4% | 50.5% | 56.2% | 81 nM | GI50 [6]: 61 nM; GI50 [7]: 9 nM; GI50 [8]: 9 nM; IC50 [13]: 270 nM; IC50 [17]: 4300 nM
